Measured values from article PMC4962910 (Nature cell biology, 2014).
Non-standard residues stand in square brackets, D forms with d. Residues, ends and D or L forms follow the SMILES beside them. No end group written: not given here. pT = C[C@@H](OP(=O)(O)O)[C@H](N)C(=O)O; pS = N[C@@H](COP(=O)(O)O)C(=O)O

Columns and labels:
[1] = test system: NBS1-GFP positive nucleoli; assay type: cell-based; conditions: PARP inhibition (Supplementary Fig. 6c)
Outline: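 U2OS cells stably expressing NBS1-GFP (U2OS-NBS1-GFP2) were grown in DME with 10 % fetal bovine serum, penicillin and streptomycin. Medium was supplemented with the PARP inhibitor veliparib (ABT888) for 1 h. Each cell was scored manually as positive or negative by visual presence of GFP signal within nucleoli.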

NBS1 = molecular target: T1, NBS1 (Homo sapiens, UniProt O60934); assay: Isothermal titration calorimetry; assay type: binding
T1 sequence (O60934 1-382 limits assumed): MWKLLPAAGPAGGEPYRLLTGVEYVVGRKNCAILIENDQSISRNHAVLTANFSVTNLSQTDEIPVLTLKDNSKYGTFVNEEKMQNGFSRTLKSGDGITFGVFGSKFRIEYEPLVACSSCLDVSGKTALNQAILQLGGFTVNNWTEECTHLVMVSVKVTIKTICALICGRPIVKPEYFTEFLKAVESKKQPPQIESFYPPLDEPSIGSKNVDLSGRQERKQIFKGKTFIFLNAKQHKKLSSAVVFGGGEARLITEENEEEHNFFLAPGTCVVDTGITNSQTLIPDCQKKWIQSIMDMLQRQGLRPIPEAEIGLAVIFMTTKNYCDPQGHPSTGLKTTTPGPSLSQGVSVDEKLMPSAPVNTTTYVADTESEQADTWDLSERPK

[2] = molecular target: NBS1 N-terminal FHA-BRCT region (sample of the ITC) (human); assay: ITC

In the case of `C[C@]1(c2nc3c(C(N)=O)cccc3[nH]2)CCCN1` [PARP inhibition, Veliparib], the “number of cells with NBS1-GFP positive nucleoli” value [1] is reported as “small but reproducible decrease”.

`CC(C)[C@H](NC(=O)[C@H](CC(=O)O)NC(=O)[C@@H](NC(=O)[C@H](CCC(=O)O)NC(=O)[C@H](CC(=O)O)NC(=O)[C@H](COP(=O)(O)O)NC(=O)[C@H](CO)NC(=O)[C@H](CO)NC(=O)[C@@H](N)CO)[C@@H](C)OP(=O)(O)O)C(=O)N[C@@H](CCC(=O)O)C(=O)O` [SDET] (H-SSS[pS]DE[pT]DVE-OH) showed a Kd (NBS1) of roughly 1000 nM.

Molecule SSS[pS]DE[pT]DVE [Treacle SDET phosphopeptide (SSSpSDEpTDVE)] has a Kd [2] of 1000 nM.
